These results are taken from the EternaBench riboswitch data.

In the data set the test system is MS2 coat protein. The experiment in a line: apparent Kd, MS2 coat protein; higher = weaker binding; RNA-MaP array; FMN 200 µM where present. The procedure, abridged: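 Each design was made on Illumina sequencing-chip clusters by stalled E. coli RNA polymerase and titrated with SNAP-549-labelled MS2 coat protein from 0.7 or 1.5 nM, doubling to 3 µM, in the absence and then the presence of constant ligand. The buffer was 100 mM Tris-HCl pH 7.5, 80 mM KCl, 4 mM MgCl2, BSA, DTT, yeast tRNA and Tween-20. The apparent Kd is the median of filtered per-cluster fits of binding curves, with green signal normalised to red-channel RNA signal and control-cluster median Fmax.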

[1] abbreviates: designed as: OFF switch for flavin mononucleotide, no ligand.
Setting [2] is: ligand present: flavin mononucleotide, designed as: OFF switch for flavin mononucleotide.
The mark [3] stands for this setting: designed as: ON switch for flavin mononucleotide, no ligand.
The mark [4] stands for this setting: ligand present: flavin mononucleotide, designed as: ON switch for flavin mononucleotide.

As usually defined, the apparent Kd is a dissociation constant that holds for the conditions of the assay.

In the case of “GGAUAGCACAGAGGAUAUACGUGCUAGAGAUACUAGCAAAAUUUCCUCACAUGAGGAUCACCCAUGUAGAAGGCUGUCCUAUCG”, the “apparent Kd” value by setting is: under setting [1], 0.00444 µM; under setting [2], 0.0055 µM.
In the case of “AUUACCACGGUAAGGAUAUUGUACGCAGCAUGCGUUAAGAAGGUACAUGAGGAUCACCCAUGUCUUCCGGUAGC”, the “apparent Kd” value runs as follows: under setting [1], 0.0205 µM; under setting [2], 0.0212 µM.
Consider “CGACCCUGAACGAAAUCAUGCAGUCAGGAUAUACAUGAGGAUCACCCAUGUGCGUACCAACUCGUGUAGAAGGGACUUUCAGGG”, for which the “apparent Kd” value was 0.0127 µM under setting [1] and 0.0332 µM under setting [2].
“AGCUGUGGCCGAGGAUAUCUAAAACUCAAAACCGAAAUAUAAUCGGACAUGAGGAUCACCCAUGUAGAGAAGGCGGUCUCAGCA”: the “apparent Kd” value is 0.0788 µM under setting [1] and 0.157 µM under setting [2].
As for “GUAGCUAUCGGAGGAUAUUCAUAUCGGAAACGGACAUGAGGAUCACCCAUGUGGCUAAAGCCUUGGGAGAAGGCCGAUAGCUAC”, the “apparent Kd” value came to 0.12 µM under setting [3] and 0.00775 µM under setting [4].
Consider “CCGCAAAAGCAGGAUAUCGUAUCGGAAACGAUACGAGAAGGGUUUACAUGAGGAUCACCCAUGUUCCUUAGCGG”, for which the “apparent Kd” value is, setting by setting: under setting [1], 0.0291 µM; under setting [2], 0.038 µM.
The like results for “UAUAUAAUAAGAGCUGGAAACUCAACAUGAGGAUCACCCAUGUAGGAUAUCAGCACGAUAAGUGCUGAGAAGGACAACCAGCUC” were, in that order, 0.0199 µM and 0.0233 µM.
As to “ACUUGACAUGAGGAUCACCCAUGUCAGGAUAUAGUAGGACAAAUAAAUAAAAGUUCUACUAGAAGGGACGUGGG”, the “apparent Kd” value by setting is: under setting [1], 0.0216 µM; under setting [2], 0.0225 µM.
As for “AUCAGCUCGUCAGGAUAUACGUCACUGCGUCAGCAGUGUGGUAAGAUCACAUGAGGAUCACCCAUGUAGAAGGGACGACCUGAU”, the “apparent Kd” value is, setting by setting: under setting [1], 0.0138 µM; under setting [2], 0.278 µM.
The like results for “UACGUACAGAAGUACUCCGGGUCCAGAAGGGACAUGAGGAUCACCCAUGUACCGUUGAUUGCUUGUCAGGAUAUGGACCCGGCC” were, in that order, 0.00729 µM and 0.0285 µM.
For “UUUAACGUAGCAGGAUAUUGACGACUUGGGACAUGAGGAUCACCCAUGUUGCAAGAAGGGCUUAGUCAAGACACGAGCGGUGUU”, the “apparent Kd” value was found to be 0.00654 µM under setting [1] and 0.00815 µM under setting [2].
As to “AAAACACAUGAGGAUCACCCAUGUGAGGAUAUGCUAUGGAAAAUAAAAAUAAAACAUAGCAGAAGGCACAAAGG”, the “apparent Kd” value runs as follows: under setting [1], 0.0625 µM; under setting [2], 0.152 µM.
In the case of “CGCGAACAGGCUAACAUGAGGAUCACCCAUGUGGACUCAUGGUAGGAUAUCGGGAAGGAGGAAACCGAGAAGGGCCGGUGAGCC”, the “apparent Kd” value reads like this: under setting [3], 0.498 µM; under setting [4], 0.359 µM.
As for “GUCAGCUCGUGAGGAUAUACAUGUGCUGGAUACAGCACUAAUUAAAUCACAUGAGGAUCACCCAUGUAGAAGGCACGAGCUGAU”, the “apparent Kd” value under setting [1] was found to be 0.0167 µM and the “apparent Kd” value under setting [2] came out at 0.0248 µM.
Turning to “GGAGACCUCACAGGAUAUGCUGGACUUUGUCCAGCAGAAGGGUGAAAACAUGAGGAUCACCCAUGUAUGGUCUCCAAAUUUAAG”, the “apparent Kd” value under setting [3] came out at 0.19 µM and the “apparent Kd” value under setting [4] is 0.0153 µM.
In the case of “GUGGUCAGACAUGAGGAUCACCCAUGUGGAAUAAAUAACAGACAGGAUAUCAAAUAUAGGAUAUAUGAGAAGGGUCGAUUGGUG”, the “apparent Kd” value is, setting by setting: under setting [3], 0.0995 µM; under setting [4], 0.0843 µM.
On to “AAGAGCGAUUCUCCCUUCCUACAUGAGGAUCACCCAUGUACGAGAAGGCGCCGUUUAUACAACGGUGAGGAUAUCGUGCGUUAC”, for which the “apparent Kd” value runs as follows: under setting [1], 0.00449 µM; under setting [2], 0.0047 µM.
For the sequence “GUGGCCCAGGCACAGGAUAUGUUUCUCGUAACAUGAGGAUCACCCAUGUGCCUAUGAGAUUGUUUGCAGAAGGGUGCACGCCACG”, the “apparent Kd” value under setting [3] is 0.449 µM and the “apparent Kd” value under setting [4] is 0.024 µM.
For “GCCAUUUAUGUAGGAUAUGCGAGGCGAGCCUGAGCAGAAGGACAUGAGGAUCACCCAUGUAUUGCGGUUUAUGUUCAGAUCGCU”, the “apparent Kd” value was 0.0161 µM under setting [1] and 0.0183 µM under setting [2].
As to “CCUCCGUAUUAGGAUAUCGUCCAGGAAACUGGACGAGAAGGAAUGACAUGAGGAUCACCCAUGUUAACGUGAUG”, the “apparent Kd” value by setting is: under setting [1], 0.0215 µM; under setting [2], 0.05 µM.
On to “UUAUUAUAUGUAGGAUAUGCGUAUUAUUAUUAUGCAGAAGGACAUGAGGAUCACCCAUGUAUAUUAUUAUUAUAUAUUAUAUAU”, for which the “apparent Kd” value under setting [1] amounted to 0.029 µM and the “apparent Kd” value under setting [2] was determined as 0.0669 µM.
With “GCUGGACGAGGAUAUAUAUGACGUGCUUCGGCACGAAGGUCACAUGAGGAUCACCCAUGUAGAAGGUGUCCAGC”, the “apparent Kd” value reads like this: under setting [1], 0.0307 µM; under setting [2], 0.105 µM.
Consider “UUGAGGUCAGGAUAUGCAUGGCGGGACUUGCGUCGUGGCGUGGAGAAGGGACAUGAGGAUCACCCAUGUGGAGC”, for which the “apparent Kd” value is, setting by setting: under setting [1], 0.0556 µM; under setting [2], 0.062 µM.
As for “GUAGCUAUCGGAGGAUAUUCAUACCGGAAACGGACAUGAGGAUCACCCAUGUGGAGAAAGCCUUAGGAGAAGGCCGAUAGCUAC”, the “apparent Kd” value runs as follows: under setting [3], 0.033 µM; under setting [4], 0.0089 µM.
With “AAAUGGGCGUAGGAUAUGAGAUGGUCUAGCAGCUCAGAAGGACGCACAUGAGGAUCACCCAUGUGAUCGGACUA”, the “apparent Kd” value under setting [2] is 0.224 µM.
Take “CCAUGGCUGUGAGGAUAUGUCUGACAAAGUCAGACAGAAGGUACAUGAGGAUCACCCAUGUGAAGAAAACCACAUUUGCCAUGG”: the “apparent Kd” value amounted to 0.006 µM under setting [1] and 0.00644 µM under setting [2].
As for “GCAGCUCCUGACAUGAGGAUCACCCAUGUUCAAUUGUUGAGUCAGGAUAUAGUCUAGAAACUAGACUAGAAGGGAUAUGCUGCU”, the “apparent Kd” value stood at 0.0123 µM under setting [3] and 0.0108 µM under setting [4].
Consider “GUAGAGUAGUGAGGAUAUACGAGAUCGAUAGAUCGGCGAUCCAUUUAUACAUGAGGAUCACCCAUGUAGAAGGCACUUCUCUAC”, for which the “apparent Kd” value turned out to be 0.00626 µM under setting [1] and 0.0628 µM under setting [2].
For “GGCGGCGCGGGCCACCGCAGGGCCAGAAGGACAUGAGGAUCACCCAUGUGGCAGAACAGGGCGGUGUAGGAUAUGGCAGGCUCG”, the “apparent Kd” value reads like this: under setting [1], 0.0355 µM; under setting [2], 0.0762 µM.
With “GGAUAGGACAGAGGAUAUACGUGCUAGAGAUACUAGCGAAAUUUCCUCACAUGAGGAUCACCCAUGUAGAAGGCUGUCCUAUCG”, the “apparent Kd” value stood at 0.0281 µM under setting [1] and 0.892 µM under setting [2].
As for “UAUAUAUAGUAAGGAUAUGUAAUUAGUUUAUAAACAGAAGGUACUGACAUGAGGAUCACCCAUGUUUUAGUGUGGGCAUGUAGA”, the “apparent Kd” value by setting is: under setting [1], 0.0877 µM; under setting [2], 0.134 µM.
As for “UGUUAGUAGUGAGGAUAUACAUACACCUUACAUGAGGAUCACCCAUGUUUUAAGAUUGAUAGAUAGUAGAAGGCACAUGAUGAU”, the “apparent Kd” value under setting [3] is 0.059 µM and the “apparent Kd” value under setting [4] was found to be 0.023 µM.
“CUAUACAUAUCAGGAUAUCUAUUUCCUACAUGAGGAUCACCCAUGUAGAGGAUCACCCAUGUAAAGGAGAAGGGAUAUGUAUAG”: the “apparent Kd” value was 0.105 µM under setting [3] and 0.0209 µM under setting [4].
For the sequence “GGUAGAGACGUUAACAUGAGGAUCACCCAUGUCGAAGGAGAUGAGGAUAUCGUAUACGAUGUAUAUGAGAAGGCAUGGUCUGCC”, the “apparent Kd” value under setting [3] is 0.0244 µM and the “apparent Kd” value under setting [4] was 0.0117 µM.
As to “GGAGCAGGGUCAGGAUAUGUAAGUAGACGGCAAAUAGAAGGGACAUGAGGAUCACCCAUGUAACAUUAAAAUGAAGCAAGGGAG”, the “apparent Kd” value came out at 0.0591 µM under setting [1] and 0.0711 µM under setting [2].
On to “UUAUUGUGAGGAUAUCCAAUAUAUGACAUGAGGAUCACCCAUGUUUCCACUCGUACCUCCGGAGAAGGCACAGUUU”, for which the “apparent Kd” value under setting [1] was 0.0312 µM and the “apparent Kd” value under setting [2] was 0.0241 µM.
As to “GUGCGUGGCUAGGAUAUUGUGGGUUUUUGUCAGCGAGAAGGAGCCACAUGAGGAUCACCCAUGUGGUGUUGCUC”, the “apparent Kd” value is, setting by setting: under setting [1], 0.187 µM; under setting [2], 0.0571 µM.
Take “GUUUCGUGAGGAUAUGUGGCUUCGAUCGUGCGAAAAAGGCUACAGAAGGCACAUGAGGAUCACCCAUGUUCCUC”: the “apparent Kd” value runs as follows: under setting [1], 0.119 µM; under setting [2], 0.568 µM.
On to “UGUGCUAUGUAGAAGGCAGAUCUGAUUCAGAUCUGAGGAUAUACAUGAGGAUCACCCAUGUUAUGCACCAGCACGAGAGUGCAU”, for which the “apparent Kd” value runs as follows: under setting [1], 0.0177 µM; under setting [2], 0.0918 µM.
For “AUGCUAUACGAAGGAUAUGGUUACAUGAGGAUCACCCAUGUAAUUCUUGUGAUCUUGUUUAAGUUCCAGAAGGUCGUAUAGCUA”, the “apparent Kd” value reads like this: under setting [1], 0.0291 µM; under setting [2], 0.0882 µM.
For “AAUUUACAUGAGGAUCACCCAUGUCAGGAUAUGGUUUUAUUUUUUUUUUUUUUUGAUUCCAGAAGGGACAGUUA” the same measures were 0.0211 µM and 0.0197 µM.
“UGUCGGAGCAGAGGAUAUUACAUGAGGAUCACCCAUGUAUAAAGAUCAAGCUGGAAACAGCAAUGUAAGAAGGCUGCUCCGACA”: the “apparent Kd” value under setting [1] came to 0.0604 µM and the “apparent Kd” value under setting [2] stood at 0.418 µM.
On to “ACAAAUGGAGGAUAUACAUGAGGAUCACCCAUGUAUAUCCUACAUGUGUGAUAAUAAUGUAGAAGGCCAUUUGA”, for which the “apparent Kd” value under setting [1] came out at 0.0137 µM and the “apparent Kd” value under setting [2] is 0.012 µM.
With “AAGCUGACAAUAAAUAACUCAAAUACAUGAGGAUCACCCAUGUAGGAUAUGCAGUGGAAUACACUGCAGAAGGACAUAGUCAGC”, the “apparent Kd” value is, setting by setting: under setting [1], 0.0136 µM; under setting [2], 0.0219 µM.
For “CAGUUCUGAGGAUAUCCACCCUCCUACAUGAGGAUCACCCAUGUUUCCCUCUGGGUUUUCGGAGAAGGCAGUUAUC” the same measures were 0.0447 µM and 0.0796 µM.
The like results for “UUCAGACAUGAGGAUCACCCAUGUGAGGAUAUGAUGCGAUCGUCGAAAGACGAUAGCAUCAGAAGGCACAUAUG” were, in that order, 0.167 µM and 0.315 µM.
“GCCGUGUUAGGAUAUUAAAGACCUGCGCCAAACGCAGGAAGUAAGAAGGAACAUGAGGAUCACCCAUGUGUCCG”: the “apparent Kd” value reads like this: under setting [1], 0.0172 µM; under setting [2], 0.0145 µM.
For “UCGCUCCGUGUAGGAUAUCGUUGUAUUCUGCGGCGAGAAGGACAUGAGGAUCACCCAUGUAUGUUAUUAUCACGCGUGGCGCAA” the same measures were 0.021 µM and 0.0189 µM.
